# Test results published in ChEMBL document CHEMBL3526045, “Conclusive identification of the oxybutynin-hydrolyzing enzyme in human liver” (Drug Metab Dispos, 2012).
# T1: Cocaine esterase (Homo sapiens, UniProt O00748)
# T1 sequence (O00748 whole entry): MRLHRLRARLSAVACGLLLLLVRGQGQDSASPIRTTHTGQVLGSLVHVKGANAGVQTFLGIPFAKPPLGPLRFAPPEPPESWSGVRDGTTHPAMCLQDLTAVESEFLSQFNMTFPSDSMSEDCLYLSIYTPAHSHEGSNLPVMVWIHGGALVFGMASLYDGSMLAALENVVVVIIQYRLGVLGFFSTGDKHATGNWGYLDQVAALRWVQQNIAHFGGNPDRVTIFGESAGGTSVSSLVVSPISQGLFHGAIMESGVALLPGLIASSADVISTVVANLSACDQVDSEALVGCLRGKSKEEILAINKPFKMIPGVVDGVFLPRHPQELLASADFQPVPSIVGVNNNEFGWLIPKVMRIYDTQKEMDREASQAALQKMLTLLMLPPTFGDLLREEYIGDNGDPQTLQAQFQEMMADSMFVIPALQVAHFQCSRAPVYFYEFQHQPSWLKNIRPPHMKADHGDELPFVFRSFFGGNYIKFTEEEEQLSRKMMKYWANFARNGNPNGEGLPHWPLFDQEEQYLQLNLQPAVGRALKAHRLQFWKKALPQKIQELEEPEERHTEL
# B1: Cocaine esterase (Homo sapiens) (protein)
# chain: T1 sequence (O00748 whole entry)
# Experiments:
# [1] = biological target: T1, Cocaine esterase; assay: Activity of human recombinant CES2 expressed in baculovirus-infected High Five insect cells assessed as enzyme-mediated compound formation formation treated with oxybutynin at 10 uM for 30 mins by HPLC analysis in presence of 10 uM CES1 inhibitor NDGA; type: ADME; settings: 0.5 h
# In short: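 Oxybutynin (10 μM) hydrolysis to CPGA by recombinant CES2-expressing microsomes at 0.1 mg/mL final protein, in 0.05 mol/L Tris-HCl pH 7.6 at 37 °C. Inhibitor was added before a 5 min preincubation, with at most 0.2% final DMSO. Substrate addition started the reaction, which ran 30 min. It was stopped with ACN/1% formic acid plus internal standard. CPGA was quantified by LC-MS/MS in negative MRM mode, as relative activity versus control, in duplicate.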
# [2] = tested on: Liver microsome; assay: Drug metabolism in human liver microsomes assessed as 2-cyclohexyl-2-phenylglycolic acid formation by Michaelis-Menten equation; type: ADME
# In short: (§1)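 Oxybutynin (2.5–250 μM) incubated 15 min at 37 °C in 0.05 mol/L Tris-HCl pH 7.6 after 5 min pre-incubation. Final protein: liver microsomes 0.05, liver cytosol 0.1, recombinant CES1 microsomes 0.05 mg/mL. Stopped with acetonitrile/1% formic acid plus internal standard; CPGA quantified by LC-MS/MS in negative MRM mode; duplicates. Km, Vmax from Michaelis-Menten fit; CLint = Vmax/Km.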
# [3] = tested on: Liver cytosol; assay: Intrinsic clearance in human liver cytosol assessed as 2-cyclohexyl-2-phenylglycolic acid formation per mg of protein by Michaelis-Menten equation; type: ADME, tissue-based; in short: as §1
# [4] = Activity of human recombinant CES1b/CES1A1 expressed in baculovirus-infected High Five insect cells assessed as enzyme-mediated 2-cyclohexyl-2-phenylglycolic acid formation per mg of protein by Michaelis-Menten equation; type: ADME; in short: as §1
# [5] = biological target: T1, Cocaine esterase; assay: Activity of human recombinant CES2 expressed in baculovirus-infected High Five insect cells assessed as 5 uM CES2 inhibitor loperamide-mediated inhibition of enzyme-mediated 2-cyclohexyl-2-phenylglycolic acid formation at 10 uM for 30 mins by HPLC analysis; settings: 0.5 h
# [6] = biological target: T1, Cocaine esterase; assay: Activity of human recombinant CES2 expressed in baculovirus-infected High Five insect cells assessed as 50 uM CES1 inhibitor clopidogrel-mediated inhibition of enzyme-mediated 2-cyclohexyl-2-phenylglycolic acid formation at 10 uM for 30 mins by HPLC analysis; settings: 0.5 h
# [7] = Activity of human recombinant CES1b/CES1A1 expressed in baculovirus-infected High Five insect cells assessed as enzyme-mediated 2-cyclohexyl-2-phenylglycolic acid formation by Michaelis-Menten equation; type: ADME; in short: as §1
# [8] = biological target: T1, Cocaine esterase; assay: Activity of human recombinant CES2 expressed in baculovirus-infected High Five insect cells assessed as 30 to 300 uM CES1 inhibitor procainamide-mediated inhibition of enzyme-mediated 2-cyclohexyl-2-phenylglycolic acid formation at 10 uM for 30 mins by HPLC analysis; settings: 0.5 h
# [9] = Drug metabolism in human liver cytosol; type: ADME, tissue-based
# [10] = biological target: T1, Cocaine esterase; assay: Activity of human recombinant CES2 expressed in baculovirus-infected High Five insect cells assessed as 5 uM CES1 inhibitor clopidogrel-mediated inhibition of enzyme-mediated 2-cyclohexyl-2-phenylglycolic acid formation at 10 uM for 30 mins by HPLC analysis; settings: 0.5 h
# [11] = tested on: Liver cytosol; assay: Drug metabolism in human liver cytosol assessed as 2-cyclohexyl-2-phenylglycolic acid formation by Michaelis-Menten equation; type: ADME, tissue-based; in short: as §1
# [12] = biological target: T1, Cocaine esterase; assay: Activity of human recombinant CES2 expressed in baculovirus-infected High Five insect cells assessed as enzyme-mediated 2-cyclohexyl-2-phenylglycolic acid formation per mg of protein by Michaelis-Menten equation; type: ADME
# [13] = tested on: Liver microsome; assay: Intrinsic clearance in human liver microsomes assessed as 2-cyclohexyl-2-phenylglycolic acid formation per mg of protein by Michaelis-Menten equation; type: ADME; in short: as §1
# [14] = Activity of human recombinant CES1b/CES1A1 expressed in baculovirus-infected High Five insect cells assessed as intrinsic clearance for enzyme-mediated 2-cyclohexyl-2-phenylglycolic acid formation per mg of protein by Michaelis-Menten equation; type: ADME; in short: as §1
# [15] = tested on: Liver microsome; assay: Drug metabolism in human liver microsomes assessed as 2-cyclohexyl-2-phenylglycolic acid formation per mg of protein by Michaelis-Menten equation; type: ADME; in short: as §1
# [16] = tested on: Liver cytosol; assay: Drug metabolism in human liver cytosol assessed as 2-cyclohexyl-2-phenylglycolic acid formation per mg of protein by Michaelis-Menten equation; type: ADME, tissue-based; in short: as §1
# [17] = biological target: T1, Cocaine esterase; assay: Activity of human recombinant CES2 expressed in baculovirus-infected High Five insect cells assessed as intrinsic clearance for enzyme-mediated 2-cyclohexyl-2-phenylglycolic acid formation per mg of protein by Michaelis-Menten equation; type: ADME
# [18] = Drug metabolism in human liver microsomes; type: ADME
# [19] = substrate: CCN(CC)CC#CCOC(=O)C(O)(c1ccccc1)C1CCCCC1; assay: Activity of human recombinant CES2 expressed in baculovirus-infected High Five insect cells assessed as enzyme-mediated 2-cyclohexyl-2-phenylglycolic acid formation by Michaelis-Menten equation; type: ADME
# [20] = substrate: CCN(CC)CC#CCOC(=O)C(O)(c1ccccc1)C1CCCCC1; assay: Activity of human CES2; type: ADME
molecule,measurement,setting,value
O=C(O)C(O)(c1ccccc1)C1CCCCC1 (stereo unspecified),Drug metabolism,[1],metabolite_detected
CCN(CC)CC#CCOC(=O)C(O)(c1ccccc1)C1CCCCC1.Cl (stereo unspecified) [OXYBUTYNIN CHLORIDE],Km,[2],22 µM
same,CLint,[3],8.2 µL/min/mg
same,Vmax,[4],310 pmol/min
same,inhibition (INH),[5],58%
same,inhibition (INH),[6],53%
same,Km,[7],17 µM
same,inhibition (INH),[8],< 14%
same,Km,[9],13 µM
same,inhibition (INH),[10],< 11%
same,Km,[11],13 µM
same,Vmax,[12],32 pmol/min
same,CLint,[13],5.9 µL/min/mg
same,clearance,[14],18 µL/min/mg
same,Vmax,[15],130 pmol/min
same,Vmax,[16],110 pmol/min
same,clearance,[17],0.51 µL/min/mg
same,Km,[18],22 µM
B1,Km,[19],62 µM
same,Km,[20],1100 µM
same,Vmax,[20],0.36 µmol/min/mg
